Data set [1] in a line: Inhibition of HCV NS5B polymerase. Details: species or system Hepacivirus hominis. Put shortly: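 N-terminally tagged full-length NS5B construct; IC50 values are the mean of duplicate measurements on two separate weighings.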
Data set [2] has as its system Hepatitis C virus. The data set can be described thus: Inhibition of subgenomic HCV RNA replication in Huh7 cells by cell-based replicon assay. The format is functional, organism-based, Hepacivirus hominis. The note with it: Huh-7. In a few lines: (§1)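 Subgenomic HCV RNA replicon in Huh-7 cells. Replicon RNA was quantified by RT-PCR and normalized to cellular GAPDH mRNA. EC50 runs were done in duplicate on two separate weighings.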

A short description of data set [3]: Distribution coefficient, log D at pH 7.2. It is filed as physicochemical. The note with it: octanol/water. Put shortly:
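Shake-flask partitioning between octanol and 100 mM phosphate buffer, pH 7.2; reported as log D(oct/buffer).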

In the next data set the test system is Enterovirus C. Put plainly: Inhibition of poliovirus RNA-dependent RNA polymerase at 200 to 250 uM.
For another data set, the species on record is Bos taurus. The data set can be described thus: Inhibition of calf thymus DNA-dependent RNA polymerase 2 at 200 to 250 uM.
Data set [4] concerns Hepatitis C virus. The data set can be described thus: Inhibition of subgenomic HCV RNA replication in Huh7 cells at 74 uM by cell-based replicon assay. It is filed as functional, Hepacivirus hominis. Particulars: Huh-7. Put shortly: as §1
On the technique in general: A replicon is a self-replicating genome or part of one, used to study replication in cells.

The nature of data set [5]: Solubility in phosphate buffer at pH 7.2. It is filed as physicochemical. Put shortly:
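Solubility measured in phosphate buffer at pH 7.2.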

Data set [6] in a line: Cytotoxicity against Huh7 cells. The format is cell-based. Particulars: human, huh-7.
Data set [7] relates to Hepatitis C virus. Put plainly: Inhibition of subgenomic HCV RNA replication in Huh7 cells at 3.4 uM by cell-based replicon assay. It is filed as functional, Hepacivirus hominis. Particulars: Huh-7. In a few lines:
as §1

pEC50, pIC50: −log10 of the molar value. Active and inactive are the calls of the source. The rule behind the calls is not given here.

As to `O=C(N[C@@H](Cc1ccc(O)cc1)C(=O)NCc1ccncc1)c1ccc2c(c1)nc(-c1ccoc1)n2C1CCCCC1`, in data set [1], the pIC50 (commonly the IC50 on a negative log10 scale, so that one unit is a factor of ten) is 5.43. In addition, in the data set on Hepatitis C virus [2], the pEC50 – broadly, the negative decadic logarithm of the EC50, by convention in mol/L – was less than 5.05.

In the case of `NC(=O)[C@H](Cc1ccc(O)cc1)NC(=O)c1ccc2c(c1)nc(-c1ccoc1)n2C1CCCCC1`, in data set [1], the pIC50 is 6.10. The compound further gave a pEC50 with Hepatitis C virus [2] of 4.89. Further, the logD (commonly lipophilicity at a set pH, counting ionised and neutral species) in data set [3] is 3.1.

In the case of `CN(C)CCNC(=O)[C@H](Cc1ccc(O)cc1)NC(=O)c1ccc2c(c1)nc(-c1ccoc1)n2C1CCCCC1`, the pIC50 in data set [1] is 5.68.

As to `CC(=O)Nc1nc([C@H](Cc2ccc(O)cc2)NC(=O)c2ccc3c(c2)nc(-c2ccoc2)n3C2CCCCC2)c[nH]1`, in data set [1], the pIC50 was 5.38. In addition, the inhibition – broadly, the drop in the measured response relative to a control, in per cent – in the data set on Enterovirus C was less than 50%. Also, the outcome in the data set filed under Bos taurus was Active.

`CC(=O)Nc1nc([C@H](Cc2c[nH]c3ccc(O)cc23)NC(=O)c2ccc3c(c2)nc(-c2ccoc2)n3C2CCCCC2)cs1` showed a negative logarithm of the IC50 (pIC50) in data set [1] of 6.26. Also, the pEC50 in the data set on Hepatitis C virus [2] is 5.24. This compound also displayed an inhibition in the data set with Enterovirus C of less than 50%. Besides, the result in the data set listed under Bos taurus was Active.

For the compound `CNc1nc([C@H](Cc2ccc(O)cc2)NC(=O)c2ccc3c(c2)nc(-c2ccoc2)n3C2CCCCC2)cs1`, the negative-log IC50 (pIC50) in data set [1] was 5.55. The compound further had a pEC50 in the data set with Hepatitis C virus [2] of 5.15. Also, the inhibition in the data set with Enterovirus C is less than 50%. Also, in the data set filed under Bos taurus, the outcome was Active.

Compound `O=C(N[C@@H](Cc1ccc(O)cc1)C(=O)NCc1ccccn1)c1ccc2c(c1)nc(-c1ccoc1)n2C1CCCCC1` showed a pIC50 in data set [1] of 5.57. In the data set with Hepatitis C virus [2], this compound gave a pEC50 of 5.00.

The compound `Nc1nc([C@H](Cc2ccc(O)cc2)NC(=O)c2ccc3c(c2)nc(-c2ccoc2)n3C2CCCCC2)cs1` gave a pIC50 in data set [1] of 5.89. This compound displayed an inhibition in the data set on Enterovirus C of less than 50%. In the data set filed under Bos taurus, the outcome was Active.

In the case of `O=C(N[C@@H](Cc1ccc(O)cc1)C(=O)N1CCOCC1)c1ccc2c(c1)nc(-c1ccoc1)n2C1CCCCC1`, the pIC50 in data set [1] is 5.02.

In [1], `CC(C)[C@H](Cc1ccc(O)cc1)NC(=O)c1ccc2c(c1)nc(-c1ccoc1)n2C1CCCCC1` gave a pIC50 of 5.37. For the same compound, the pEC50 in the data set on Hepatitis C virus [2] was 5.46. The log distribution coefficient (logD) in data set [3] worked out at 3.4.

Regarding `O=C(N[C@@H](Cc1c[nH]c2ccc(O)cc12)c1cscn1)c1ccc2c(c1)nc(-c1ccoc1)n2C1CCCCC1`, the pIC50 in [1] is 6.52. Further, the pEC50 with Hepatitis C virus [2] was 5.77. In data set [3], this compound registered a logD of 3.8. The inhibition in the data set on Enterovirus C is less than 50%. In addition, the outcome in the data set filed under Bos taurus was Active.

In turn, `O=C(N[C@@H](Cc1c[nH]c2ccc(O)cc12)C(=O)O)c1ccc2c(c1)nc(-c1ccoc1)n2C1CCCCC1` gave a pIC50 in data set [1] of 7.30. Besides, 74 µM produced 37% inhibition with Hepatitis C virus [4]. Besides, in the data set on Hepatitis C virus [2], the pEC50 was less than 4.13. Further, the logD in data set [3] was found to be 0.45. In addition, in [5], the solubility – broadly, how much of the substance goes into solution per volume – was greater than 850 µg/mL.

For `O=C(N[C@@H](Cc1ccc(O)cc1)c1cscn1)c1ccc2c(c1)nc(-c1ccoc1)n2C1CCCCC1`, the pIC50 in data set [1] is 5.18. Besides, in the data set on Hepatitis C virus [2], the pEC50 was 5.37. Also, the inhibition in the data set on Enterovirus C was less than 50%. Moreover, the outcome in the data set listed under Bos taurus was Active.

As to `CNc1nc([C@H](Cc2c[nH]c3ccc(O)cc23)NC(=O)c2ccc3c(c2)nc(-c2ccoc2)n3C2CCCCC2)cs1`, in data set [1], the pIC50 is 6.30. Further, the pEC50 with Hepatitis C virus [2] is 5.52. Moreover, the inhibition with Enterovirus C was less than 50%. In addition, the outcome in the data set filed under Bos taurus was Active.

In data set [1], `Cc1nc([C@H](Cc2c[nH]c3ccc(O)cc23)NC(=O)c2ccc3c(c2)nc(-c2ccoc2)n3C2CCCCC2)cs1` had a pIC50 of 6.52. In addition, the pEC50 with Hepatitis C virus [2] was 5.62. In [3], this compound returned a logD of 4.6. The solubility in data set [5] was less than 0.1 µg/mL. The inhibition in the data set with Enterovirus C was less than 50%. In addition, in the data set listed under Bos taurus, the outcome was Active.

In [1], `O=C(N[C@@H](Cc1ccc(O)cc1)C(=O)NCCN1CCOCC1)c1ccc2c(c1)nc(-c1ccoc1)n2C1CCCCC1` showed a pIC50 of 5.49. In addition, the pEC50 in the data set on Hepatitis C virus [2] is less than 4.89.

Compound `O=C(O)c1ccc2c(c1)nc(-c1ccoc1)n2C1CCCCC1` showed a pIC50 in data set [1] of 5.80.

In the case of `CC(=O)Nc1nc([C@H](Cc2ccc(O)cc2)NC(=O)c2ccc3c(c2)nc(-c2ccoc2)n3C2CCCCC2)cs1`, in data set [1], the pIC50 was 5.32. Moreover, in the data set on Hepatitis C virus [2], the pEC50 is 5.62. In the data set on Enterovirus C, this compound came in with an inhibition of less than 50%. For the same compound, in the data set filed under Bos taurus, the result was Active.

As for `CN(C)CCCNC(=O)[C@H](Cc1ccc(O)cc1)NC(=O)c1ccc2c(c1)nc(-c1ccoc1)n2C1CCCCC1`, the pIC50 in [1] is 5.72.

Turning to `NC(=O)[C@H](Cc1c[nH]c2ccc(O)cc12)NC(=O)c1ccc2c(c1)nc(-c1ccoc1)n2C1CCCCC1`, in data set [1], the negative logarithm of the IC50 (pIC50) is 6.66. The compound further gave a pEC50 in the data set on Hepatitis C virus [2] of 5.10.

Consider `CN1CCN(C(=O)[C@H](Cc2ccc(O)cc2)NC(=O)c2ccc3c(c2)nc(-c2ccoc2)n3C2CCCCC2)CC1`, for which the pIC50 in data set [1] was 4.96. The pEC50 with Hepatitis C virus [2] is less than 5.05.

Compound `Cc1nc([C@H](Cc2ccc(O)cc2)NC(=O)c2ccc3c(c2)nc(-c2ccoc2)n3C2CCCCC2)cs1` gave a pIC50 in [1] of 5.48. For the same compound, the pEC50 with Hepatitis C virus [2] is 5.13. Also, in the data set with Enterovirus C, the inhibition was less than 50%. The result in the data set filed under Bos taurus was Active.

`COc1ccc(CCNC(=O)c2ccc3c(c2)nc(-c2ccccn2)n3C2CCCCC2)cc1OC` gave a pIC50 in [1] of 4.92.

For the compound `COC(=O)[C@H](Cc1c[nH]c2ccc(O)cc12)NC(=O)c1ccc2c(c1)nc(-c1ccoc1)n2C1CCCCC1`, in data set [1], the pIC50 was 6.42. The Activity result in [6] is listed as “Toxic”. Further, at 3.4 µM the inhibition in the data set on Hepatitis C virus [7] was 30%.

Compound `O=C(O)COc1ccc2[nH]cc(C[C@H](NC(=O)c3ccc4c(c3)nc(-c3ccoc3)n4C3CCCCC3)C(=O)O)c2c1` showed a pIC50 in [1] of 7.57. Also, the pEC50 in the data set with Hepatitis C virus [2] is 4.19. Also, the log distribution coefficient (logD) in [3] is -1.6. For the same compound, in data set [5], the solubility is greater than 850 µg/mL.

In data set [1], `O=C(N[C@@H](Cc1ccc(O)cc1)C(=O)NCc1cccnc1)c1ccc2c(c1)nc(-c1ccoc1)n2C1CCCCC1` gave a pIC50 of 5.59. This compound also had a pEC50 in the data set on Hepatitis C virus [2] of 4.80.

For the compound `Cn1cc(C[C@H](NC(=O)c2ccc3c(c2)nc(-c2ccoc2)n3C2CCCCC2)c2csc(N)n2)c2cc(O)ccc21`, in [1], the negative-log IC50 (pIC50) is 6.05. The same compound showed a pEC50 with Hepatitis C virus [2] of 5.47. The inhibition in the data set on Enterovirus C was less than 50%. The outcome in the data set filed under Bos taurus was Active.

On to `Nc1nc([C@H](Cc2c[nH]c3ccc(O)cc23)NC(=O)c2ccc3c(c2)nc(-c2ccoc2)n3C2CCCCC2)cs1`, for which the pIC50 in data set [1] is 6.72. The same compound gave a pEC50 with Hepatitis C virus [2] of 5.24. Further, in the data set with Enterovirus C, the inhibition was less than 50%. In addition, in the data set filed under Bos taurus, the result was Active.

Consider `CN(C)c1nc([C@H](Cc2ccc(O)cc2)NC(=O)c2ccc3c(c2)nc(-c2ccoc2)n3C2CCCCC2)cs1`, for which the pIC50 in [1] was 5.29. The compound also had a pEC50 in the data set with Hepatitis C virus [2] of 5.08. Also, in the data set with Enterovirus C, the inhibition is less than 50%. Moreover, the outcome in the data set listed under Bos taurus was Active.

In the case of `CN(C)c1nc([C@H](Cc2c[nH]c3ccc(O)cc23)NC(=O)c2ccc3c(c2)nc(-c2ccoc2)n3C2CCCCC2)cs1`, in [1], the pIC50 is 6.05. Also, in the data set on Hepatitis C virus [2], the pEC50 was 5.43. For the same compound, the inhibition in the data set with Enterovirus C is less than 50%. Besides, in the data set filed under Bos taurus, the outcome was Active.

`O=C(N[C@@H](Cc1ccc(O)cc1)C(=O)O)c1ccc2c(c1)nc(-c1ccoc1)n2C1CCCCC1` had a pIC50 in [1] of 6.30. In the data set with Hepatitis C virus [2], the pEC50 was 4.32. In data set [6], the Activity result is “Not Active”.

With `O=C(N[C@@H](Cc1ccc(O)cc1)C(=O)Nc1cccnc1)c1ccc2c(c1)nc(-c1ccoc1)n2C1CCCCC1`, in data set [1], the pIC50 was 5.52. In the data set with Hepatitis C virus [2], the pEC50 is 5.22.

`CN(C)C(=O)[C@H](Cc1ccc(O)cc1)NC(=O)c1ccc2c(c1)nc(-c1ccoc1)n2C1CCCCC1` had a negative logarithm of the IC50 (pIC50) in [1] of 5.31.

These data come from ChEMBL document CHEMBL1149312, “Non-nucleoside benzimidazole-based allosteric inhibitors of the hepatitis C virus NS5B polymerase: inhibition of subgenomic hepatitis C virus RNA replicons in Huh-7 cells” (J Med Chem, 2004).
